Measurements published in ChEMBL document CHEMBL4368913, “Design, Synthesis, and Biological Evaluation of 6-Substituted Thieno[3,2- d]pyrimidine Analogues as Dual Epidermal Growth Factor Receptor Kinase and Microtubule Inhibitors” (J Med Chem, 2019).
The source made the active and inactive calls. No cut-off for these calls is given here.

Legend:
HT-29 = test: Antiproliferative activity against human HT-29 cells after 72 hrs by MTT assay; assay type: functional, cell-based; details: HT-29, 72 h
[1] = target: T1, Epidermal growth factor receptor (Homo sapiens, UniProt P00533); test: Inhibition of wild type EGFR (unknown origin) by bioluminescent ADP-glo kinase assay
HeLa [2] = test: Antiproliferative activity against human HeLa cells after 72 hrs by MTT assay; assay type: functional, cell-based
Tubulin = Tubulin (Bos taurus, UniProt Q6B856+Q862L2+Q862F3); test: Inhibition of bovine brain tubulin polymerization after 20 mins
Outline: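 Bovine brain tubulin (10 μM) preincubated with varying compound concentrations in 0.8 M monosodium glutamate, pH 6.6, at 30 °C, then chilled to 0 °C. 0.4 mM GTP added, mixtures warmed to 30 °C, assembly followed by turbidity at 350 nm.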

Jurkat [3] = test: Antiproliferative activity against human Jurkat cells after 72 hrs by MTT assay; assay type: functional, cell-based
Outline: (§1)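 Cells in medium with 10% FBS, seeded at 8×10^3 per well, 18 h at 37 °C, 5% CO2, then graded compound concentrations (DMSO ≤0.25%) for 72 h. Viability by MTT. […] Mean ± SE of dose-response curves from at least three independent experiments.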

RS4-11 = test: Antiproliferative activity against human RS4:11 cells after 72 hrs by MTT assay; assay type: functional, cell-based; details: RS4-11, 72 h; outline: as §1
Tubulin (Bos taurus) = Tubulin (Bos taurus) (UniProt Q6B856+Q862L2+Q862F3); test: Inhibition of [3H]-colchicine binding to bovine brain tubulin at 1 to 5 uM after 20 mins relative to control
Outline: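 Colchicine-binding inhibition in mixtures of 1 μM tubulin, 5 μM [3H]colchicine and test compound at 1 or 5 μM.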

A549 = test: Antiproliferative activity against human A549 cells after 72 hrs by MTT assay; assay type: functional, cell-based; details: A549, 72 h
[4] = target: T2, Vascular endothelial growth factor receptor 2 (Homo sapiens, UniProt P35968); test: Inhibition of VEGFR2 (unknown origin)
[5] = target: T2, Vascular endothelial growth factor receptor 2; test: Inhibition of wild type VEGFR2 (unknown origin) by bioluminescent ADP-glo kinase assay
HUVEC [6] = test: Antivascular activity in HUVEC assessed as effect on master junction at 10 to 100 nM after 1 hr by matrigel assay; assay type: functional, cell-based; details: Homo sapiens
Outline: (§2)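 HUVECs (primary cord-derived, passages 1-6), 6×10^4 cells per well on Matrigel, left 6 h to form capillary tubes. Compound at 10 or 100 nM then added for 1 h. Five fields per well photographed at 10x, and network dimensional/topological parameters quantified. Mean ± S.E.M. of three independent experiments.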

[7] = target: T1, Epidermal growth factor receptor; test: Inhibition of EGF-induced EGFR phosphorylation at Y1068 in human HeLa cells at 1 uM pretreated for 6 hrs followed by EGF cells and measured after 15 mins by Western blot analysis; assay type: cell-based
Outline: (§3)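 HeLa cells treated 6 h with compound (10-1000 nM) or erlotinib, then stimulated with EGF for 15 min. EGF level is given as 50 ng/mL in the methods and 30 ng/mL in the figure legend. Lysates immunoblotted for total EGFR and phospho-Y1068, with β-actin as loading control.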

HeLa [8] = test: Induction of apoptosis in human HeLa cells assessed as decrease in bcl2 expression at 50 to 100 nM after 24 to 48 hrs by Western blot analysis; assay type: functional, cell-based
Outline: (§4)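 HeLa cells incubated with compound at indicated concentrations and times, then washed in ice-cold PBS and lysed 30 min on ice. 10 µg protein per lane run on SDS-PAGE, transferred to PVDF and blocked overnight at 4 °C in 5% BSA. Probed 2 h at room temperature for PARP, Mcl-1 or Bcl-2, detected by ECL, and reprobed for β-actin as loading control.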

[9] = Toxicity in C57BL/6 mouse allografted with mouse B16 cells assessed as body weight loss at 3 to 7.5 mg/kg, ip dosing starting on day 9 post tumor injection administered […] on day 9,11, 13 and 15; assay type: organism-based; details: in vivo
Outline: (§5)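 Six-week-old male C57BL/6 mice injected subcutaneously in the dorsolateral flank with 2.5×10^5 BL6-B16 melanoma cells in PBS. Once tumors were palpable, ip dosing every other day on days 9, 11, 13 and 15 at 3 or 7.5 mg/kg in 50 µL DMSO. Vehicle controls; CA-4P 30 mg/kg reference. Tumor volume and body weight tracked; 5 mice/group, mean ± SEM.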

HeLa [10] = test: Induction of apoptosis in human HeLa cells assessed as decrease in […] expression at 50 to 100 nM after 24 to 48 hrs by Western blot analysis; assay type: functional, cell-based; outline: as §4
HeLa [11] = test: Induction of apoptosis in human HeLa cells at 50 nM after 24 to 48 hrs by Annexin V/propidium iodide-double staining-based flow cytometry; assay type: functional, cell-based; details: TDE = time-dependent effect
Outline: (§6)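 HeLa or Jurkat cells exposed 24 or 48 h, then double-labelled with annexin-V-FITC and PI and analysed by flow cytometry for phosphatidylserine exposure.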

HUVEC [12] = test: Antivascular activity in HUVEC assessed as effect on nodes at 10 to 100 nM after 1 hr by matrigel assay; assay type: functional, cell-based; details: Homo sapiens; outline: as §2
HeLa [13] = test: Induction of ROS generation in human HeLa cells at 50 nM after 12 hrs by 2,7-dichlorodihydrofluorescein diacetate-staining based flow cytometry; assay type: functional, cell-based
Outline: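 HeLa cells exposed 3, 6, 12 or 24 h to 50, 100 or 250 nM, then stained with JC-1 for mitochondrial potential or H2-DCFDA for ROS. Analysed by flow cytometry.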

HUVEC [14] = test: Antivascular activity in HUVEC assessed as effect on total branching length at 10 to 100 nM after 1 hr by matrigel assay; assay type: functional, cell-based; details: Homo sapiens; outline: as §2
B16 [15] = test: Antitumor activity against mouse B16 cells allografted in C57BL/6 mouse assessed as reduction in tumor burden at 3 mg/kg, ip dosing starting on day 9 post tumor injection administered […] on day 9,11, 13 and 15 relative to control; assay type: functional; set-up: scale not given: the % may be the effect or the level left; outline: as §5
Jurkat [16] = test: Induction of cell cycle arrest in human Jurkat cells assessed as accumulation at G2/M phase at 25 nM after 24 hrs by propidium iodide-stained flow cytometry; assay type: functional, cell-based
Outline: (§7)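 5×10^5 HeLa or Jurkat cells exposed 24 h, then collected, fixed in ice-cold 70% ethanol, treated with lysis buffer containing RNase A and 0.1% Triton X-100, and stained with PI. DNA content by flow cytometry. Mean ± SEM, three independent experiments.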

HeLa [17] = test: Induction of cell cycle arrest in human HeLa cells assessed as arrest in mitotic phase at 100 nM after 24 hrs by p-histone H3 antibody staining based flow cytometry (reference value: 1.32%); assay type: functional
HUVEC [18] = test: Antivascular activity in HUVEC assessed as effect on mesh area at 10 to 100 nM after 1 hr by matrigel assay; assay type: functional, cell-based; details: Homo sapiens; outline: as §2
HUVEC [19] = test: Antivascular activity in HUVEC assessed as effect on segment length at 10 to 100 nM after 1 hr by matrigel assay; assay type: functional, cell-based; details: Homo sapiens; outline: as §2
HeLa [20] = test: Induction of cell cycle arrest in human HeLa cells assessed as arrest in mitotic phase at 50 nM after 24 hrs by p-histone H3 antibody staining based flow cytometry (reference value: 1.32%); assay type: functional
HUVEC [21] = test: Antivascular activity in HUVEC assessed as effect on number of meshes at 10 to 100 nM after 1 hr by matrigel assay; assay type: functional, cell-based; details: Homo sapiens; outline: as §2
[22] = Cytotoxicity against HUVEC assessed as inhibition of cell growth; assay type: cell-based; details: human, HUVEC cells
B16 [23] = test: Antiproliferative activity against mouse B16 cells after 72 hrs by MTT assay; assay type: functional, cell-based; details: B16, 72 h
B16 [24] = test: Antitumor activity against mouse B16 cells allografted in C57BL/6 mouse assessed as reduction in tumor burden at 7.5 mg/kg, ip dosing starting on day 9 post tumor injection administered […] on day 9,11, 13 and 15 relative to control; assay type: functional; set-up: scale not given: the % may be the effect or the level left; outline: as §5
Jurkat [25] = test: Induction of apoptosis in human Jurkat cells at 50 nM after 24 to 48 hrs by Annexin V/propidium iodide-double staining-based flow cytometry; assay type: functional, cell-based; details: TDE = time-dependent effect; outline: as §6
[26] = target: T1, Epidermal growth factor receptor; test: Inhibition of EGF-induced EGFR phosphorylation at Y1068 in human HeLa cells pretreated for 6 hrs followed by EGF cells and measured after 15 mins by Western blot analysis; assay type: cell-based; outline: as §3
HeLa [27] = test: Induction of cell cycle arrest in human HeLa cells assessed as accumulation at G2/M phase at 25 nM after 24 hrs by propidium iodide-stained flow cytometry; assay type: functional, cell-based; outline: as §7

T2 sequence (P35968 whole entry): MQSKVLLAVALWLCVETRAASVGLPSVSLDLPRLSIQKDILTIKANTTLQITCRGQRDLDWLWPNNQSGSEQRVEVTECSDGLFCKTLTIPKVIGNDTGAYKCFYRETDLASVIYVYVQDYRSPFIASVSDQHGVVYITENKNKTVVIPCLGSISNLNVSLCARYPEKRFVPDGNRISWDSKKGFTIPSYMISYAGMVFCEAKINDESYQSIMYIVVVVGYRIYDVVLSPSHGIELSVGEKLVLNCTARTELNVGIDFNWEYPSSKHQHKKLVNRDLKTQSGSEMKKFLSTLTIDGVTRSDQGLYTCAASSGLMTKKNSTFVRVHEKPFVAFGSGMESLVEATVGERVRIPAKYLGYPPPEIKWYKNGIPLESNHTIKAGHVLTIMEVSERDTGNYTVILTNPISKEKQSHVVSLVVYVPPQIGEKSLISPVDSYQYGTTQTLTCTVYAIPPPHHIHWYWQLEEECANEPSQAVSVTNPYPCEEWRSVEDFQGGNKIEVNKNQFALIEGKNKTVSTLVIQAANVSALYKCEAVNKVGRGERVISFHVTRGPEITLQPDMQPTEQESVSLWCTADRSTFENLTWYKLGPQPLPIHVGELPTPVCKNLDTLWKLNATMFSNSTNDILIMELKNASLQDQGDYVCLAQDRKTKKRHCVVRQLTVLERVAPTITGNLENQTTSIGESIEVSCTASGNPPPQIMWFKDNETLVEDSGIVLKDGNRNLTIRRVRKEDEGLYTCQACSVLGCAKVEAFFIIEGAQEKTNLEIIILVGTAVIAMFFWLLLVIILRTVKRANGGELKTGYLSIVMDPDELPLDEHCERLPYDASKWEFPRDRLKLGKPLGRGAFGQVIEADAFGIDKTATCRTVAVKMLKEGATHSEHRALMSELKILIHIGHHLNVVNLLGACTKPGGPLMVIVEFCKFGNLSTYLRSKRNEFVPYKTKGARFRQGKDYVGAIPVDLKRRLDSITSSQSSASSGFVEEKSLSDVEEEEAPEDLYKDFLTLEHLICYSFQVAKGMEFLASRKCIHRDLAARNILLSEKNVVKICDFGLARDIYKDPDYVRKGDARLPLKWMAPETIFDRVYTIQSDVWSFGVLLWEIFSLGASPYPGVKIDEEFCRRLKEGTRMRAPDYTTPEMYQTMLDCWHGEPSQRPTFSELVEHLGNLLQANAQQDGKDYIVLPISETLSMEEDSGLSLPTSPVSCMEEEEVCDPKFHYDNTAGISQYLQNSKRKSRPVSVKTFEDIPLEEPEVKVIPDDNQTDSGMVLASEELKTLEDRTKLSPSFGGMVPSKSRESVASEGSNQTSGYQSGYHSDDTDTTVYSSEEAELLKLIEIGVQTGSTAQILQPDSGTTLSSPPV
T1 sequence (P00533 whole entry): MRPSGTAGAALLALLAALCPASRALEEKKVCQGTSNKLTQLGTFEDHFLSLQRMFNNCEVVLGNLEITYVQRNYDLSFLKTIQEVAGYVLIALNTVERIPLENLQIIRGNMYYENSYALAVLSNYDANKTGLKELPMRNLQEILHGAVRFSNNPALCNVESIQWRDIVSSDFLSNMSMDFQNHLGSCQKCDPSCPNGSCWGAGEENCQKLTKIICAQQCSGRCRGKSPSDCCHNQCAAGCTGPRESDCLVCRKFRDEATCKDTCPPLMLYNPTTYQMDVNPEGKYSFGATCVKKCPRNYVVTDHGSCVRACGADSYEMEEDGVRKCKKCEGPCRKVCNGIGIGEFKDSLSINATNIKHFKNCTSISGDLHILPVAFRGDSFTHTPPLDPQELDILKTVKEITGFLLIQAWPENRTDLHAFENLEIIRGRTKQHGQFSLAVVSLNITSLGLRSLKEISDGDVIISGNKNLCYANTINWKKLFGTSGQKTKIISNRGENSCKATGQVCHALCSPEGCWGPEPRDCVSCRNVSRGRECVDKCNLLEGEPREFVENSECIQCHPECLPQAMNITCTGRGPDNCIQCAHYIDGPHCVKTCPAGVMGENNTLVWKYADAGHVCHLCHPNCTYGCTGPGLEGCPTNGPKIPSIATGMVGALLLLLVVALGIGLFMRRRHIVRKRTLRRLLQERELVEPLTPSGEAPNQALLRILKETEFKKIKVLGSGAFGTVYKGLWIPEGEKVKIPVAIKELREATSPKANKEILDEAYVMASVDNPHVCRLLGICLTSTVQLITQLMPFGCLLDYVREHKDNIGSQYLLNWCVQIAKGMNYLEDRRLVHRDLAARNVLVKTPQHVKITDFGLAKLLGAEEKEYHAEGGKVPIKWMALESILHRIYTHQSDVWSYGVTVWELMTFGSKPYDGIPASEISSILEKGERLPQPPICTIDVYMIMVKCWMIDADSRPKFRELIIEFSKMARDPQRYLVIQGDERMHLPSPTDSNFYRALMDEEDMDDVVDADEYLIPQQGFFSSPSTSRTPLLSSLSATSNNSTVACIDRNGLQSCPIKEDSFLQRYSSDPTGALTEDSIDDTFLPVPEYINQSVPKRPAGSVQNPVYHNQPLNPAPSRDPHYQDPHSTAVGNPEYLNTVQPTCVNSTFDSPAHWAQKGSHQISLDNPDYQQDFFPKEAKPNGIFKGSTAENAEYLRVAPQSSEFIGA

## COc1cc(Nc2ncnc3cc(-c4ccc(Cl)cc4)sc23)cc(OC)c1OC
HT-29
  IC50: 87 nM
[1]
  IC50: 273 nM
HeLa [2]
  IC50: 90 nM
Tubulin
  IC50: 3300 nM
Jurkat [3]
  IC50: 3 nM
RS4-11
  IC50: 5 nM
Tubulin (Bos taurus)
  inhibition: 36%
A549
  IC50: 600 nM

## c1ccc(-c2cc3ncnc(Nc4ccc5[nH]ccc5c4)c3s2)cc1
[4]
  IC50: 80 nM

## COc1cc(Nc2ncnc3cc(-c4ccccc4)sc23)cc(OC)c1OC
HT-29
  IC50: 350 nM
[1]
  IC50: 23 nM
HeLa [2]
  IC50: 170 nM
Tubulin
  IC50: 10000 nM
Jurkat [3]
  IC50: 10 nM
RS4-11
  IC50: 260 nM
A549
  IC50: 2300 nM
[5]
  IC50: > 1000 nM

## COc1cc(Nc2ncnc3cc(-c4ccc(C)cc4)sc23)cc(OC)c1OC
HUVEC [6]
  Activity: Active
[7]
  inhibition: Active
HT-29
  IC50: 20 nM
[1]
  IC50: 30 nM
HeLa [8]
  Activity: Active
[9]
  Activity: Non-Toxic
HeLa [10]
  Activity: Active
HeLa [2]
  IC50: 1 nM
Tubulin
  IC50: 710 nM
HeLa [11]
  Activity: Tde
HUVEC [12]
  Activity: Active
HeLa [13]
  Activity: Active
HUVEC [14]
  Activity: Active
B16 [15]
  Activity: 28%
Jurkat [16]
  Activity: Active
Jurkat [3]
  IC50: 1 nM
RS4-11
  IC50: 2 nM
Tubulin (Bos taurus)
  inhibition: 76%
A549
  IC50: 19 nM
HeLa [17]
  Activity: 49.4 - 50%
HUVEC [18]
  Activity: Active
HUVEC [19]
  Activity: Active
HeLa [20]
  Activity: 36.8 - 38%
HUVEC [21]
  Activity: Active
[22]
  GI50: 56 nM
B16 [23]
  IC50: 23.4 nM
B16 [24]
  Activity: 52.5%
[5]
  IC50: > 1000 nM
Jurkat [25]
  Activity: Tde
[26]
  inhibition: Dose-dependent effect
HeLa [27]
  Activity: Active

## COc1cc(Nc2ncnc3cc(-c4ccc(Br)cc4)sc23)cc(OC)c1OC
HT-29
  IC50: 150 nM
[1]
  IC50: 326 nM
HeLa [2]
  IC50: 220 nM
Tubulin
  IC50: 2500 nM
Jurkat [3]
  IC50: 30 nM
RS4-11
  IC50: 190 nM
Tubulin (Bos taurus)
  inhibition: 35%
A549
  IC50: 530 nM

## COc1cc(Nc2ncnc3cc(-c4ccc([N+](=O)[O-])cc4)sc23)cc(OC)c1OC
HT-29
  IC50: 6300 nM
HeLa [2]
  IC50: 4900 nM
Jurkat [3]
  IC50: 2000 nM
RS4-11
  IC50: 1300 nM
A549
  IC50: 1100 nM

## COc1cccc(-c2cc3ncnc(Nc4cc(OC)c(OC)c(OC)c4)c3s2)c1
HT-29
  IC50: 3300 nM
HeLa [2]
  IC50: 3200 nM
Jurkat [3]
  IC50: 3000 nM
RS4-11
  IC50: 5400 nM
A549
  IC50: 8800 nM
